# From ChEMBL document CHEMBL3600335 (Bioorg Med Chem Lett, 2015)
# Activity calls are given as the source filed them. The calls are words filed in the database; no cut-off is given here.
# Columns and labels:
# [1] = test system: Human alphaherpesvirus 2; assay: Antiviral activity against HSV-2 186 infected in African green monkey Vero cells assessed as inhibition of viral yield after 48 hrs by crystal violet staining; assay type: functional, cell-based, strain 186
# Procedure, shortened: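 Viral replication yield reduction assay against HSV-2 strain 186 over a range of drug concentrations. Viral titer was averaged from quadruplicate samples at each concentration, and IC50 was calculated from the titers. Compounds were tested in two separate experiments.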
# [2] = molecular target: T1, Albumin (Homo sapiens, UniProt P02768); assay: Binding affinity to human serum albumin with excitation at 285 nm after 30 mins by fluorescence spectrophotometric analysis; assay type: ADME
# T1 sequence (P02768 whole entry): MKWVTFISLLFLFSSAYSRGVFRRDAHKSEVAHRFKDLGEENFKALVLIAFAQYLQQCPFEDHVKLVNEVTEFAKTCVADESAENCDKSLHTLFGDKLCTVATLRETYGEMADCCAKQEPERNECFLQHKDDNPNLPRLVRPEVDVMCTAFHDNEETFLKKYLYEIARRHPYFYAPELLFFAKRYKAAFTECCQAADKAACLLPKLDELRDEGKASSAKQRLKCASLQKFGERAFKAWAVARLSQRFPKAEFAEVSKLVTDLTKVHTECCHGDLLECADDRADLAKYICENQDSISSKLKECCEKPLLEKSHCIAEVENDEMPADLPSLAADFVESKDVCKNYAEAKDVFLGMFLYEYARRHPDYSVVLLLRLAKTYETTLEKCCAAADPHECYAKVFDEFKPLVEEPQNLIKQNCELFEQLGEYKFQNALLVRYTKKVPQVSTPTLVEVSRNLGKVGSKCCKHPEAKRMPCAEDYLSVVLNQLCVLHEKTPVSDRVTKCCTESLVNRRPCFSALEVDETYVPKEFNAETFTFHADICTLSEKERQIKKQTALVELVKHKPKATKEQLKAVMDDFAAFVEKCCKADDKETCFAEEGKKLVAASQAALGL
# [3] = molecular target: T1, Albumin; assay: Binding affinity to human serum albumin with excitation at 295 nm after 30 mins by fluorescence spectrophotometric analysis; assay type: ADME
# [4] = Selectivity index, ratio of CC50 for African green monkey Vero cells to IC50 for HSV-2 186; assay type: functional
# [5] = Cytotoxicity against African green monkey Vero cells assessed as cell viability after 48 hrs by Alamar Blue assay; assay type: cell-based; conditions: chlorocebus sabaeus
# [6] = test system: Human alphaherpesvirus 1; assay: Antiviral activity against HSV-1 15577 infected in African green monkey Vero cells assessed as reduction of virus-induced cytopathic effect after 4 to 6 days by light microscopic analysis; assay type: functional, organism-based; conditions: Human alphaherpesvirus 1, 15577, Vero
# [7] = Selectivity index, ratio of CC50 for African green monkey Vero cells to IC50 for HSV-1 15578; assay type: functional
# [8] = Cytotoxicity against African green monkey Vero cells assessed as cell viability after 3 days by MTT assay; assay type: cell-based; conditions: chlorocebus sabaeus
# [9] = test system: Human alphaherpesvirus 1; assay: Antiviral activity against HSV-1 15578 infected in African green monkey Vero cells assessed as reduction of virus-induced cytopathic effect after 4 to 6 days by light microscopic analysis; assay type: functional, organism-based; conditions: Human alphaherpesvirus 1, 15578, Vero
# [10] = molecular target: Human immunodeficiency virus type 1 reverse transcriptase (Human immunodeficiency virus 1) (UniProt Q72547); assay: Inhibition of HIV-1 reverse transcriptase at 37.5 to 150 ug/ml by Roche colorimetric assay
# [11] = molecular target: Human immunodeficiency virus type 1 reverse transcriptase (Human immunodeficiency virus 1) (UniProt Q72547); assay: Inhibition of HIV-1 reverse transcriptase in human Jurkat cells assessed as ratio MTT activity to reverse transcriptase activity with compound/reverse transcriptase activity with DMSO at 1 ug/ml after 72 hrs; assay type: cell-based
# Procedure, shortened: (§1)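 Jurkat cells infected with HIV-1 in the presence of compound, with DMSO as solvent control. Viability was read by MTT assay and HIV replication by reverse transcriptase activity assay. The value is the ratio MTT activity/(RT activity with compound/RT activity in DMSO).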
# [12] = molecular target: Human immunodeficiency virus type 1 reverse transcriptase (Human immunodeficiency virus 1) (UniProt Q72547); assay: Inhibition of HIV-1 reverse transcriptase in human Jurkat cells assessed as ratio MTT activity to reverse transcriptase activity with compound/reverse transcriptase activity with DMSO at 5 ug/ml after 72 hrs; assay type: cell-based; procedure, shortened: as §1
# [13] = test system: Human alphaherpesvirus 1; assay: Antiviral activity against HSV-1 KOS infected in African green monkey RC-37 cells assessed as inhibition of viral replication incubated with virus for 1 hr followed by viral adsorbtion to cells for 1 hr measured after 3 days by plaque reduction assay; assay type: functional, organism-based; conditions: Human alphaherpesvirus 1, KOS
# [14] = Solubility of the compound in water at room temperature; assay type: physicochemical
# [15] = molecular target: T1, Albumin; assay: Binding affinity to human serum albumin with excitation at 285 nm assessed as association constant by fluorescence emission spectroscopic analysis; assay type: ADME; conditions: isolated protein, 0.285 µM
# [16] = Selectivity index, ratio of CC50 for African green monkey RC-37 cells to IC50 for HSV-1 KOS; assay type: functional
# [17] = Cytotoxicity against African green monkey RC-37 cells assessed as cell viability after 3 days by neutral red uptake assay; assay type: cell-based; conditions: chlorocebus aethiops
# [18] = molecular target: T1, Albumin; assay: Binding affinity to human serum albumin with excitation at 285 nm by fluorescence emission spectroscopic analysis; assay type: ADME
# Procedure, shortened: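 Human serum albumin was titrated by fluorescence with the compound, using excitation at 285 nm. Kd was calculated from the titration spectra.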
# [19] = Selectivity index, ratio of CC50 for African green monkey Vero cells to IC50 for HSV-1 7401H; assay type: functional
# [20] = Cytotoxicity against African green monkey Vero cells assessed as cell viability after 2 days by trypan blue exclusion assay; assay type: cell-based; conditions: chlorocebus sabaeus
# [21] = test system: Human alphaherpesvirus 1; assay: Antiviral activity against HSV-1 7401H infected in African green monkey Vero cells after 2 to 3 days by plaque reduction assay; conditions: Human alphaherpesvirus 1, 7401H
# [22] = test system: Human alphaherpesvirus 1; assay: Antiviral activity against HSV-1 F infected in African green monkey Vero cells after 2 days by plaque reduction assay; assay type: functional, organism-based; conditions: Human alphaherpesvirus 1, strain F, 48 h
# [23] = Cytotoxicity against African green monkey Vero cells after 2 days by neutral red uptake assay; assay type: cell-based; conditions: chlorocebus sabaeus
# [24] = Selectivity index, ratio of CC50 for African green monkey Vero cells to IC50 for HSV-2 G; assay type: functional
# [25] = Selectivity index, ratio of CC50 for African green monkey Vero cells to IC50 for HSV-1 F; assay type: functional
# [26] = test system: Human alphaherpesvirus 2; assay: Antiviral activity against HSV-2 G infected in African green monkey Vero cells after 2 days by plaque reduction assay; assay type: functional, organism-based; conditions: Human alphaherpesvirus 2, strain G, 48 h
# [27] = Human alphaherpesvirus 2, strain 186, Vero, 48 h
compound,measurement,setting,value
C=C(C)[C@@H]1CC[C@]2(C(=O)N[C@H](C)C(=O)[O-])CC[C@]3(C)[C@H](CC[C@@H]4[C@@]5(C)CC[C@H](O)C(C)(C)[C@@H]5CC[C@]43C)[C@@H]12.C[N+](C)(C)CCO,IC50,[1]; [27],0.6 µM
same,Kd,[2],47 µM
same,Kd,[3],37 µM
same,Ratio CC50/IC50,[4],>166.7
same,CC50 at 48 h,[5],> 100 µM
C=C(C)[C@@H]1CC[C@]2(C(=O)[O-])CC[C@]3(C)[C@H](CC[C@@H]4[C@@]5(C)CC[C@H](O)C(C)(C)[C@@H]5CC[C@]43C)[C@@H]12.C[N+](C)(C)CCO,IC50,[1]; vero,0.9 µM
same,Kd,[2],3.9 µM
same,Kd,[3],4 µM
same,Ratio CC50/IC50,[4],>111.1
same,CC50 at 48 h,[5],> 100 µM
C=C(C)[C@@H]1CC[C@]2(C(=O)O)CC[C@]3(C)[C@H](CC[C@@H]4[C@@]5(C)CC[C@@H](O)[C@@](C)(C(=O)O)[C@@H]5CC[C@]43C)[C@@H]12,IC50,[6],64.4 µM
C=C(C)[C@@H]1CC[C@]2(C(=O)[O-])CC[C@]3(C)[C@H](CC[C@@H]4[C@@]5(C)CC[C@H](O)C(C)(C)[C@@H]5CC[C@]43C)[C@@H]12.CCCCCCCCCCCC[N+](C)(C)Cc1ccccc1,IC50,[1]; [27],7.2 µM
same,Kd,[2],1.6 µM
same,Kd,[3],1.9 µM
same,Ratio CC50/IC50,[4],1.7
same,CC50 at 48 h,[5],12 µM
C=C(C)[C@@H]1CC[C@]2(C(=O)O)CC[C@]3(C)[C@H](CC[C@@H]4[C@@]5(C)CC[C@@H](OS(=O)(=O)O)C(C)(C)[C@@H]5CC[C@]43C)[C@@H]12,Ratio CC50/IC50,[7],5
same,CC50 at 72 h,[8],228 µM
same,IC50,[9],45.7 µM
C=C(C)[C@@H]1CC[C@]2(C(=O)O)CC[C@]3(C)[C@H](CC[C@@H]4[C@@]5(C)CC[C@H](O)C(C)(C)[C@@H]5CC[C@]43C)[C@@H]12,inhibition,[10],inactive
same,Ratio,[11],0.158
same,Ratio,[12],0.649
C=C(C)[C@@H]1CC[C@]2(C(=O)O)CC[C@]3(C)[C@H](CC[C@@H]4[C@@]5(C)CC[C@H](O)C(C)(C)[C@@H]5CC[C@]43C)[C@@H]12 [BETULINIC ACID],IC50,[13],0.7 µM
same,solubility,[14],0.02 µg/mL
same,Ka,[15],1.685 ×10⁶ /M
same,Ratio CC50/IC50,[16],15.6
same,IC50,[1]; [27],1.6 µM
same,Kd,[2],4.5 µM
same,CC50 at 72 h,[17],10.9 µM
same,Kd,[3],1.3 µM
same,Ratio CC50/IC50,[4],>62.5
same,Kd,[18],0.593 µM
C=C(C)[C@@H]1CC[C@]2(C(=O)N[C@H](C)C(=O)[O-])CC[C@]3(C)[C@H](CC[C@@H]4[C@@]5(C)CC[C@H](O)C(C)(C)[C@@H]5CC[C@]43C)[C@@H]12.CCCCCCCCCCCC[N+](C)(C)Cc1ccccc1,IC50,[1]; [27],0.9 µM
same,Kd,[2],19 µM
same,Kd,[3],19 µM
same,Ratio CC50/IC50,[4],11.6
same,CC50 at 48 h,[5],10.5 µM
C=C(C)[C@@H]1CC[C@]2(C(=O)O)CC[C@]3(C)[C@H](CC[C@@H]4[C@@]5(C)CCC(=O)C(C)(C)[C@@H]5CC[C@]43C)[C@@H]12 [BETUNOLIC ACID],Ratio CC50/IC50,[19],6.2
same,CC50 at 48 h,[20],35.6 µM
same,IC50,[21],5.7 µM
C=C(C)[C@@H]1CC[C@]2(CO)CC[C@]3(C)[C@H](CC[C@@H]4[C@@]5(C)CC[C@H](O)C(C)(C)[C@@H]5CC[C@]43C)[C@@H]12 [BETULIN],IC50,[13],0.7 µM
same,Ratio CC50/IC50,[16],71
same,IC50,[22],0.9 µM
same,CC50 at 72 h,[17],49.7 µM
same,CC50 at 48 h,[23],165 µM
same,Ratio CC50/IC50,[24],17.6
same,Ratio CC50/IC50,[25],183
same,IC50,[26],9.4 µM
